Reference: ChEMBL document CHEMBL1926614, “Substituted thiazoles V. synthesis and antitumor activity of novel thiazolo[2,3-b]quinazoline and pyrido[4,3-d]thiazolo[3,2-a]pyrimidine analogues” (2012)

Assays:
Type in all cases: functional
[1] = system: UACC-257; assay: Growth inhibition of human UACC257 cells at 10 uM after 48 hrs by coulter counting; details: UACC-257, 48 h, read-out: GI
In short: (§1)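 Single-dose screen in the NCI 60 human tumor cell line panel (nine subpanels). Compounds dissolved in DMSO and diluted in phosphate buffered saline, keeping final DMSO below 1%. Added in duplicate wells to cells at 6 × 10⁴ cells/ml. Controls held PBS and DMSO at matching dilutions. Incubated at 37 °C, humidified, 5% CO₂. Reported as percent growth of treated cells.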

[2] = system: UACC-62; assay: Growth inhibition of human UACC62 cells at 10 uM after 48 hrs by coulter counting; details: UACC-62, 48 h, read-out: GI; in short: as §1
[3] = system: SF-539; assay: Growth inhibition of human SF539 cells at 10 uM after 48 hrs by coulter counting; details: SF-539, 48 h, read-out: GI
In short: (§2)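 Single-dose primary screen across the full NCI 60-cell-line panel. Stocks were made in DMSO and diluted in PBS to a final DMSO below 1%. Cultures at 6 × 10⁴ cells/ml were run in duplicate wells alongside PBS/DMSO vehicle controls at 37 °C in humidified 5% CO₂. Data were expressed as percent growth of treated cells.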

[4] = system: CCRF-CEM; assay: Growth inhibition of human CCRF-CEM cells at 10 uM after 48 hrs by coulter counting; details: read-out: GI; in short: as §2
[5] = system: HL-60(TB); assay: Growth inhibition of human HL-60(TB) cells at 10 uM after 48 hrs by coulter counting; details: HL-60, 48 h, read-out: GI
In short: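 Test compound was dissolved in DMSO and diluted in phosphate-buffered saline to a final DMSO level below 1%. Dilutions were plated in duplicate with cell culture at 6 × 10⁴ cells/ml. Vehicle controls held PBS and DMSO at matching dilutions. Incubation was at 37 °C, humidified, under 5% CO₂. Data were reported as percent growth of treated cells.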

[6] = system: K562; assay: Growth inhibition of human K562 cells at 10 uM after 48 hrs by coulter counting; details: K562, 48 h, read-out: GI; in short: as §2
[7] = system: MOLT-4; assay: Growth inhibition of human MOLT4 cells at 10 uM after 48 hrs by coulter counting; details: MOLT-4, 48 h, read-out: GI; in short: as §2
[8] = system: RPMI-8226; assay: Growth inhibition of human RPMI8226 cells at 10 uM after 48 hrs by coulter counting; details: RPMI-8226, 48 h, read-out: GI; in short: as §2
[9] = system: A549; assay: Growth inhibition of human A549 cells at 10 uM after 48 hrs by coulter counting; details: A549, 48 h, read-out: GI; in short: as §2
[10] = system: EKVX; assay: Growth inhibition of human EKVX cells at 10 uM after 48 hrs by coulter counting; details: read-out: GI; in short: as §2
[11] = system: HOP-62; assay: Growth inhibition of human HOP62 cells at 10 uM after 48 hrs by coulter counting; details: HOP-62, 48 h, read-out: GI; in short: as §2
[12] = system: NCI-H226; assay: Growth inhibition of human NCI-H226 cells at 10 uM after 48 hrs by coulter counting; details: NCI-H226, 48 h, read-out: GI; in short: as §2
[13] = system: NCI-H23; assay: Growth inhibition of human NCI-H23 cells at 10 uM after 48 hrs by coulter counting; details: NCI-H23, 48 h, read-out: GI; in short: as §2
[14] = Growth inhibition of human NCI-322M cells at 10 uM after 48 hrs by coulter counting; details: read-out: GI; in short: as §2
[15] = system: NCI-H460; assay: Growth inhibition of human NCI-H460 cells at 10 uM after 48 hrs by coulter counting; details: NCI-H460, 48 h, read-out: GI; in short: as §2
[16] = system: NCI-H522; assay: Growth inhibition of human NCI-H522 cells at 10 uM after 48 hrs by coulter counting; details: NCI-H522, 48 h, read-out: GI; in short: as §2
[17] = system: HCT-116; assay: Growth inhibition of human HCT116 cells at 10 uM after 48 hrs by coulter counting; details: HCT-116, 48 h, read-out: GI; in short: as §2
[18] = system: HCC 2998; assay: Growth inhibition of human HCC2998 cells at 10 uM after 48 hrs by coulter counting; details: HCC 2998, 48 h, read-out: GI; in short: as §2
[19] = system: HT-29; assay: Growth inhibition of human HT-29 cells at 10 uM after 48 hrs by coulter counting; details: HT-29, 48 h, read-out: GI; in short: as §2
[20] = system: KM12; assay: Growth inhibition of human KM12 cells at 10 uM after 48 hrs by coulter counting; details: KM12, 48 h, read-out: GI; in short: as §2
[21] = system: SF-268; assay: Growth inhibition of human SF268 cells at 10 uM after 48 hrs by coulter counting; details: SF-268, 48 h, read-out: GI; in short: as §2
[22] = system: SF-295; assay: Growth inhibition of human SF295 cells at 10 uM after 48 hrs by coulter counting; details: SF-295, 48 h, read-out: GI; in short: as §2
[23] = system: SNB-19; assay: Growth inhibition of human SNB19 cells at 10 uM after 48 hrs by coulter counting; details: SNB-19, 48 h, read-out: GI; in short: as §2
[24] = system: SNB-75; assay: Growth inhibition of human SNB75 cells at 10 uM after 48 hrs by coulter counting; details: SNB-75, 48 h, read-out: GI; in short: as §2
[25] = system: U-251; assay: Growth inhibition of human U251 cells at 10 uM after 48 hrs by coulter counting; details: U-251, 48 h, read-out: GI; in short: as §1
[26] = system: LOX IMVI; assay: Growth inhibition of human LOXIMVI cells at 10 uM after 48 hrs by coulter counting; details: read-out: GI; in short: as §2
[27] = system: M14; assay: Growth inhibition of human M14 cells at 10 uM after 48 hrs by coulter counting; details: M14, 48 h, read-out: GI; in short: as §2
[28] = system: MDA-MB-435; assay: Growth inhibition of human MDA-MB-435 cells at 10 uM after 48 hrs by coulter counting; details: MDA-MB-435, 48 h, read-out: GI; in short: as §2
[29] = system: SK-MEL-2; assay: Growth inhibition of human SK-MEL-2 cells at 10 uM after 48 hrs by coulter counting; details: SK-MEL-2, 48 h, read-out: GI; in short: as §2
[30] = system: SK-MEL-28; assay: Growth inhibition of human SK-MEL-28 cells at 10 uM after 48 hrs by coulter counting; details: SK-MEL-28, 48 h, read-out: GI; in short: as §2
[31] = system: SK-MEL-5; assay: Growth inhibition of human SK-MEL-5 cells at 10 uM after 48 hrs by coulter counting; details: SK-MEL-5, 48 h, read-out: GI; in short: as §2
[32] = system: IGROV-1; assay: Growth inhibition of human IGROV1 cells at 10 uM after 48 hrs by coulter counting; details: IGROV-1, 48 h, read-out: GI; in short: as §2
[33] = system: OVCAR-4; assay: Growth inhibition of human OVCAR4 cells at 10 uM after 48 hrs by coulter counting; details: OVCAR-4, 48 h, read-out: GI; in short: as §2
[34] = system: NCI/ADR-RES; assay: Growth inhibition of human NCI/ADR-RES cells at 10 uM after 48 hrs by coulter counting; details: read-out: GI; in short: as §2
[35] = system: A498; assay: Growth inhibition of human A498 cells at 10 uM after 48 hrs by coulter counting; details: A498, 48 h, read-out: GI; in short: as §2
[36] = system: ACHN; assay: Growth inhibition of human ACHN cells at 10 uM after 48 hrs by coulter counting; details: read-out: GI; in short: as §2
[37] = system: CAKI-1; assay: Growth inhibition of human Caki1 cells at 10 uM after 48 hrs by coulter counting; details: CAKI-1, 48 h, read-out: GI; in short: as §2
[38] = system: UO-31; assay: Growth inhibition of human UO31 cells at 10 uM after 48 hrs by coulter counting; details: UO-31, 48 h, read-out: GI; in short: as §1
[39] = system: DU-145; assay: Growth inhibition of human DU145 cells at 10 uM after 48 hrs by coulter counting; details: DU-145, 48 h, read-out: GI; in short: as §2
[40] = system: MCF7; assay: Growth inhibition of human MCF7 cells at 10 uM after 48 hrs by coulter counting; details: MCF7, 48 h, read-out: GI; in short: as §2
[41] = system: BT-549; assay: Growth inhibition of human BT549 cells at 10 uM after 48 hrs by coulter counting; details: BT-549, 48 h, read-out: GI; in short: as §2
[42] = system: T47D; assay: Growth inhibition of human T47D cells at 10 uM after 48 hrs by coulter counting; details: read-out: GI; in short: as §1

Measured: inhibition of growth at 10 µM

COc1ccc(/C=C2\CCCC3=C2N=C2SC=CN2C3c2ccc(OC)cc2)cc1 (stereo not drawn)
12.5%: [10]
21.6%: [12]
32%: [38]
15.4%: [28] | [33]
17.6%: [17]
18.8%: [27]
11.3%: [37]
14.4%: [7]
21%: [8]
> 10%: all other assays above

COc1ccc(/C=C2\CCCC3=C2N=C2SC=C(C)N2C3c2ccc(OC)c(OC)c2)cc1OC (stereo not drawn)
10.5%: [12]
11.4%: [10]
not listed: [11]
> 10%: all other assays above
